Apaf1 activ – activators of human Apaf-1 apoptosome, primary screen, biochemical, DEVD-Rh110 fluorescence, uHTS; Apoptotic protease-activating factor 1 (Homo sapiens), O14727; Apaf-1 apoptosome caspase-3 activation; stronger effect = lower value; activity change, negative = activation, % at 20 µM; actives 0.31% (n = 330,000);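 active = activity change at or below -40% at 20 µM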
Target sequence (O14727 whole entry, looked up): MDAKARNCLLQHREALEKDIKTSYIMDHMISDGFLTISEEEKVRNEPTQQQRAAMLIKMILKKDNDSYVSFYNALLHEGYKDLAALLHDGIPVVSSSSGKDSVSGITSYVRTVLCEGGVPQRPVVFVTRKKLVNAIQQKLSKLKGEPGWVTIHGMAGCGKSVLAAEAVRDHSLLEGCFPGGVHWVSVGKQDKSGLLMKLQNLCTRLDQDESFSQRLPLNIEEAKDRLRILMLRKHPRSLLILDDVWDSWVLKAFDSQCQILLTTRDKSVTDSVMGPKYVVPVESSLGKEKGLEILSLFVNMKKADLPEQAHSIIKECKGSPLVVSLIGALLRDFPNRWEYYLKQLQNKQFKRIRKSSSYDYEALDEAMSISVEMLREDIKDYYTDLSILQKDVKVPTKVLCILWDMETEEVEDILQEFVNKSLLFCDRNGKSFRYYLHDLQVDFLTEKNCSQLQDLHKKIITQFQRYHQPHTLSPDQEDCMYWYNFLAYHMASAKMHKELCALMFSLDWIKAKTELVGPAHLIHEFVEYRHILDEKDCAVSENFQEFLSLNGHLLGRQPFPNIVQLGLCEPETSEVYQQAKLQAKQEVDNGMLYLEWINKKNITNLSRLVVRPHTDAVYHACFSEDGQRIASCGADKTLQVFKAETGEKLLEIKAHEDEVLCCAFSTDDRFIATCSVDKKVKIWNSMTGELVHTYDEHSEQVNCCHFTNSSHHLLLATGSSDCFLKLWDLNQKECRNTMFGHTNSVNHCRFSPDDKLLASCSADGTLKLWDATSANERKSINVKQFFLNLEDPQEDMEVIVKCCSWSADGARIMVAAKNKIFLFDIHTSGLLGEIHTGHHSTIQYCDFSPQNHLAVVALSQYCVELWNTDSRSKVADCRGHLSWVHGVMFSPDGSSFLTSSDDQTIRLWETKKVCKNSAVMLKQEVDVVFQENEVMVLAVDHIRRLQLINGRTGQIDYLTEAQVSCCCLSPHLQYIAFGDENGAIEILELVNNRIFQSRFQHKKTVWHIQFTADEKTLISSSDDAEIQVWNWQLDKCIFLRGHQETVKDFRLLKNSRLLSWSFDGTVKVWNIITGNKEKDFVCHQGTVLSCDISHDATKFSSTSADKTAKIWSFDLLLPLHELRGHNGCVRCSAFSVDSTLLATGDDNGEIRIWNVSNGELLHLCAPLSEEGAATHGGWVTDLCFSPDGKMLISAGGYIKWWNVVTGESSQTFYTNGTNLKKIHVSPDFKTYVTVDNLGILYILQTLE
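Schedule: 30 min preincubation, 50 min reaction, room temperature / System: biochemical Apaf-1 apoptosome reconstitution / Medium: 20 mM HEPES pH 7.5 with CHAPS, BSA / Evaluation: Caspase-3 cleavage activity downstream of Apaf-1 activation / Detection: Caspase-3-released Rh110 fluorescence, 540 nm emission, 480 nm excitation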
Rh110 act interf – Rh110 fluorescence interference by putative Apaf-1 activators, confirmation, artefact control for Apaf-1 activator project, biochemical, 20 µM; fluorescence interference (activity change), % at 20 µM, hits read low; quenched caspase reaction, Ex480/Em540; 980 tested, under 10 active; shares compounds with Apaf1 activ;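 active = mean activity change at or below -40% when tested at 20 µM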
Apaf-1 act conf – Apaf-1 activators, single-dose retest, confirmation, biochemical, fluorescence, DEVD-Rh110, 20 µM; activity change, negative = activation, % at 20 µM; actives 5% (n = 980); reconstituted apoptosome caspase-3 activity; stronger effect = lower value; shares compounds with Apaf1 activ; AID 504617, 2011;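 active = mean activity change at or below -40%, meaning activation of 40% or more, at 20 µM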
Large screens that a line does not name were inactive (follow-up assays come after a bar, where shown). Only a sample is shown.

CCN(CC)c1ccc(/C=N/N=C(N)N)c(O)c1	Apaf1 activ -156.5 | Rh110 act interf inactive | Apaf-1 act conf inactive
CCN(CC)C(=O)N1CCN(S(=O)(=O)c2ccccc2)CC1	Apaf1 activ -81 | Rh110 act interf inactive | Apaf-1 act conf inactive
CCOC(=O)NNc1ccc2nonc2c1[N+](=O)[O-]	none
O=C1CCNc2cc3ccccc3cc21	none
CCN(CC(=O)NCc1cccs1)C(=O)CCCOc1ccc(C(C)(C)C)cc1	none
N#Cc1c(N2CCCCC2)nc(N)c2c(N)nc3c(c12)CC(c1ccccc1)O3 (stereo unspecified)	none
CCN1CCN(Cc2ccc(NC(=O)c3cc(NC(=O)c4cncc(-c5cccs5)c4)cc(OC)c3)cc2C(F)(F)F)CC1	none
COC(=O)CCC(=O)OC1(C)C(=O)C=C2C=C(C3CC3)N(CCCOC(C)C)C=C2C1=O (stereo unspecified)	none
CC(=O)NC1=C(N(C)C2CCS(=O)(=O)C2)C(=O)c2ccccc2C1=O (stereo unspecified)	none
CCCCNc1c(-c2ccc(OC)c(Sc3ccc(OC)cc3)c2)nc2cnccn12	none
Cc1nc(Nc2cnc(/C=C/c3cc(C(=O)Nc4cccc(C(F)(F)F)c4)ccc3C)cn2)cc(N2CCNCC2)n1	none
COC(=O)c1[nH]c2cc(C)ccc2c1NC(=O)CN1CCc2cc(OC)c(OC)cc2C1	Apaf1 activ -176 | Rh110 act interf inactive | Apaf-1 act conf inactive
CCCN1CCN(C(=S)Nc2ccccc2C(F)(F)F)CC1	Apaf1 activ -81 | Rh110 act interf inactive | Apaf-1 act conf inactive
NC(N)=Nc1cc2ccccc2c2ccccc12	none
CCSc1nnc2nc3[nH]c4c(C)cccc4c3nn12	Apaf1 activ -76 | Rh110 act interf inactive | Apaf-1 act conf inactive
CCCCNC(=O)C(C1CCCCC1)N(CCN(C)C)C(=O)CCCN1C(=O)NC(c2ccc(-c3ccccc3)cc2)C(C(=O)OCc2ccccc2)=C1C (stereo unspecified)	none
CN(CC(=O)NCc1ccccc1)CC(=O)Nc1ccc(Cl)c(C(F)(F)F)c1	none
NC[C@@H]1O[C@H](C23CC4CC(CC(C4)C2)C3)Cc2c1ccc(O)c2O	none
CC(=O)OCC(=O)[C@@]1(O)CC[C@H]2[C@@H]3CCC4=CC(=O)CC[C@]4(C)[C@H]3[C@@H](O)C[C@@]21C	none
CCOc1ccc(-c2cc(C(=O)NCCCn3ccnc3)c3cc(Br)ccc3n2)cc1	none
CN1CCC[C@@H]1CCNC(=O)c1c(-c2ccc3c(c2)OCO3)noc1-c1ccsc1	none
COCCN(Cc1ccccc1)C(=O)c1cccc(S(=O)(=O)N2CCN(c3ccccc3)CC2)c1	none
CCOc1ccc(CCNC(=O)c2ccc3c(=O)[nH]c4c(C(=O)NC(C)C)sc(=S)n4c3c2)cc1	Apaf1 activ -515 | Rh110 act interf inactive | Apaf-1 act conf inactive
CC(C)C[C@@H]1CN=C(N)N1C[C@@H]1CCCN1C[C@@H](C(C)C)N1C[C@@H](Cc2ccccc2)N(CCc2ccc(Cl)c(Cl)c2)C1=N	none
Cc1ccc(NC(=O)CNCc2ccccc2)cc1Br	Apaf1 activ -48 | Rh110 act interf inactive | Apaf-1 act conf inactive
CC1(C)CC(=O)c2c(-c3cccnc3)n[nH]c2C1	none
O=[N+]([O-])c1cccc(OCc2cn3cccnc3n2)c1	Apaf1 activ -66 | Rh110 act interf inactive | Apaf-1 act conf inactive
CN1CCN(S(=O)(=O)c2cccc(C(=O)Nc3cc(C(F)(F)F)ccc3N3CCCCC3)c2)CC1	none
C=CCn1c(N)c(C(=O)Nc2cccc(C)c2)c2nc3ccccc3nc21	none
Cc1c(Cc2ccccc2)sc(/N=C/c2c(O)ccc3ccccc23)c1C(N)=O	Apaf1 activ -63 | Rh110 act interf inactive | Apaf-1 act conf inactive
CC(=O)N1CCc2c(sc(NC(=O)c3cccc(N4C(=O)CCC4=O)c3)c2C(N)=O)C1	none
S=C(Nc1ccc(Cl)cc1)Nc1cccc2cnccc12	none
CC1=CC(C)(C)NC(=S)N1C(C)c1ccccc1 (stereo unspecified)	Apaf1 activ -56 | Rh110 act interf inactive | Apaf-1 act conf inactive
COCCN(C(=O)COC(=O)/C=C/c1ccc(C(F)(F)F)cc1)c1c(N)n(Cc2ccccc2)c(=O)[nH]c1=O	none
COc1ccc(CC2S/C(=N/N=C/c3ccccc3O)NC2=O)cc1 (stereo unspecified)	Apaf1 activ -524 | Rh110 act interf inactive | Apaf-1 act conf inactive
O=C(OCC(=O)N1CCC(c2ccccc2)=N1)c1ccc([N+](=O)[O-])s1	none
CNC[C@@H]1Oc2ccc(NS(=O)(=O)c3ccc(Cl)cc3)cc2C(=O)N([C@H](C)CO)C[C@@H]1C	none
NCCc1cnc[nH]1	none
COc1ccc(C(=O)CN2C(=O)c3ccccc3C2=O)cc1	Apaf1 activ -165 | Rh110 act interf inactive | Apaf-1 act conf inactive
COc1ccc(/C=N/Nc2cc(N3CCCC3)nc(N3CCCC3)n2)cc1	none
COc1ccc2sc3ccccc3c(=O)c2c1	Apaf1 activ -77 | Rh110 act interf inactive | Apaf-1 act conf inactive
Cc1cc(F)c(F)c(C(=O)N2CCCCC2C)c1Cl (stereo unspecified)	Apaf1 activ -116 | Rh110 act interf inactive | Apaf-1 act conf inactive
Cc1ccc(C(=O)N/N=C/c2ccc(-c3ccccc3[N+](=O)[O-])o2)cn1	none
Cc1ccc(-c2ccc(/C=N/N=C3/NC(=O)C(CC(=O)O)S3)o2)c([N+](=O)[O-])c1 (stereo unspecified)	none
O=C1c2ccccc2-c2nnc(-c3ccccc3)cc21	none
Cc1c(C=O)c(Cl)n(C)c(=O)c1C#N	none
O=C(COC(=O)c1cccc(Cl)c1)NCCN1C(=O)CSC1=O	Apaf1 activ -46 | Rh110 act interf inactive | Apaf-1 act conf inactive
COc1cccc(Cn2cnc3c(NS(=O)(=O)c4ccc(Cl)cc4Cl)c(C)c(C)cc32)c1	Apaf1 activ -66 | Rh110 act interf inactive | Apaf-1 act conf inactive
CC(=O)N1CCc2c(sc(NC(=O)C3CC3)c2-c2nc3ccccc3s2)C1	none
Cc1cc(NC(=O)CCSc2ccccc2)ccc1Br	Apaf1 activ -65.0 | Rh110 act interf inactive | Apaf-1 act conf inactive
COc1ccc(/C=C/C(=O)Nc2cc(C)nn2-c2nc3ccccc3[nH]2)cc1	Apaf1 activ -56.2 | Rh110 act interf inactive | Apaf-1 act conf inactive
COC(=O)CCC(=O)OC1(C)C(=O)C=C2C=C(C3CC3)N(CCc3ccccn3)C=C2C1=O (stereo unspecified)	none
O=c1[nH]c(Nc2ccccn2)cc2ccccc12	none
O=C(Nc1nc(-c2ccccc2)cs1)c1ccc(N2CCOCC2)c([N+](=O)[O-])c1	Apaf1 activ -46 | Rh110 act interf inactive | Apaf-1 act conf inactive
